Key:
Rattus norvegicus [1] = assay: Anorectic potency in rat was tested and intraperitoneal dose that produces a half maximal response (in vivo); format: functional; details: ip
Mus musculus [2] = assay: Maximal response at 1 nmol/kg peroral dose; format: functional
Mus musculus [3] = assay: Maximal response at 1 nmol/kg intraperitoneal dose; format: functional
Mus musculus [4] = assay: Peroral dose that produces a half maximal response in mouse gall bladder emptying assay (in vivo); format: functional; details: po
Rattus norvegicus [5] = assay: (§1) Maximal response at 0.5 umol/kg intraperitoneal dose; format: functional
Mus musculus [6] = assay: Intraperitoneal dose that produces a half maximal response in mouse gall bladder emptying assay (in vivo); format: functional; details: ip
[7] = Volume of distribution at steady state at an intravenous dose of 5.5 mg/kg in rat; format: ADME, organism-based; parameters: dose 5.5 mg/kg, route intravenous; details: in vivo, read-out: Vss
[8] = target: T1, Gastrin/cholecystokinin type B receptor (Homo sapiens, UniProt P32239); assay: In vitro for binding affinity against human cholecystokinin type B receptor.
T1 sequence (P32239 whole entry): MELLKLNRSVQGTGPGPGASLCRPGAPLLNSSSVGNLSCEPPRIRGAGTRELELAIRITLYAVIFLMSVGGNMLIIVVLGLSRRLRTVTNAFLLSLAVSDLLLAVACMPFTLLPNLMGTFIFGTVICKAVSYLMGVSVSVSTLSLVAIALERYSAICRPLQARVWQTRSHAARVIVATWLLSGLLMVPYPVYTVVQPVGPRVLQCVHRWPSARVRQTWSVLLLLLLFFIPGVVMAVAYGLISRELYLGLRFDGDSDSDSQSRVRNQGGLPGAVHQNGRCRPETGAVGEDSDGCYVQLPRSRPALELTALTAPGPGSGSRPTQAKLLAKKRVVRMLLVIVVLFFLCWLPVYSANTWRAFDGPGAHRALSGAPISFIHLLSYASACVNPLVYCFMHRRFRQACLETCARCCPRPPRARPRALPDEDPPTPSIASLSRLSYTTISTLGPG

[9] = Oral bioavailability in Long-Evans rats at an peroral dose of 6.3 mg/kg; format: ADME, organism-based; details: rat, in vivo
[10] = Maximum concentration at an peroral dose of 6.3 mg/kg in rat; format: ADME, organism-based; parameters: dose 6.3 mg/kg, route oral; details: in vivo, po
[11] = Total body clearance at an intravenous dose of 5.5 mg/kg in rat; format: ADME, organism-based; parameters: dose 5.5 mg/kg, route intravenous; details: in vivo
Cavia porcellus [12] = organism: Cavia porcellus; assay: In vitro functional efficacy relative to CCK-8 in inducing contraction of the isolated guinea pig gallbladder (GPGB) at a 1 uM concentration.
How it was run: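 Isolated guinea pig gallbladder, ligand 1 μM, 30 min at 37 °C; maximal contraction expressed relative to CCK-8 (1 μM) = 100%; values ± 5%.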

Mus musculus [13] = assay: as §1; format: functional
[14] = Maximum concentration at an intravenous dose of 5.5 mg/kg in rat; format: ADME, organism-based; parameters: dose 5.5 mg/kg, route intravenous; details: in vivo
Cavia porcellus [15] = organism: Cavia porcellus; assay: In vitro functional agonist activity in the isolated guinea pig gall bladder, concentration at which 50% of the maximal contraction observed was reported.; details: read-out: ED50 (the source's name)
[16] = Half life period at an intravenous dose of 5.5 mg/kg in rat; format: ADME, organism-based; parameters: dose 5.5 mg/kg, route intravenous; details: in vivo
[17] = target: T2, Cholecystokinin receptor type A (Homo sapiens, UniProt P32238); assay: In vitro for binding affinity against human cholecystokinin type A receptor.
T2 sequence (P32238 whole entry): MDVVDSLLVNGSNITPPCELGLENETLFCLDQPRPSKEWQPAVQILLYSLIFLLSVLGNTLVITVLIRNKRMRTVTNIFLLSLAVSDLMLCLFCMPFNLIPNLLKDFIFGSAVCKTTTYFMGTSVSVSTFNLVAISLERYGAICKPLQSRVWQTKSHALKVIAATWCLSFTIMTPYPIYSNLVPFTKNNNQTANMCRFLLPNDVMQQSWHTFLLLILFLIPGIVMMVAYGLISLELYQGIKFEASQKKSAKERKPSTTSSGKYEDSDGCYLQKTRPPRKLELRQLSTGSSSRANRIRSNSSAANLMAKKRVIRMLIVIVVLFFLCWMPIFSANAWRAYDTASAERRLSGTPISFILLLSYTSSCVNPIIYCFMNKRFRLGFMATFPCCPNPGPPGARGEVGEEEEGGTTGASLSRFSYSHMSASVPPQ

[18] = Volume of distribution at steady state at an intravenous dose of 6.5 mg/kg in rat; format: ADME, organism-based; parameters: dose 6.5 mg/kg, route intravenous; details: in vivo, read-out: Vss
[19] = Maximum concentration at an peroral dose of 6.2 mg/kg in rat; format: ADME, organism-based; parameters: dose 6.2 mg/kg, route oral; details: in vivo, po
[20] = Maximum concentration at an intravenous dose of 6.5 mg/kg in rat; format: ADME, organism-based; parameters: dose 6.5 mg/kg, route intravenous; details: in vivo
[21] = Total body clearance at an intravenous dose of 6.5 mg/kg in rat; format: ADME, organism-based; parameters: dose 6.5 mg/kg, route intravenous; details: in vivo
[22] = Half life period at an intravenous dose of 6.5 mg/kg in rat; format: ADME, organism-based; parameters: dose 6.5 mg/kg, route intravenous; details: in vivo
[23] = Oral bioavailability in Long-Evans rats at an peroral dose of 6.5 mg/kg; format: ADME, organism-based; details: rat, in vivo
Mus musculus [24] = assay: maximal response at 1 nmol/kg peroral dose; format: functional

Structure (SMILES) | IC50 [8] [nM] | Max (Cavia porcellus [12]) [%] | EC50 (Cavia porcellus [15]) [nM] | IC50 [17] [nM] | further results
COc1ccc(N(C(=O)CN2C(=O)C(Cc3nn(C)c4ccccc34)C(=O)N(c3ccccc3)c3ccccc32)C(C)C)cc1 (stereo not drawn) | – | – | – | – | ED50 (Rattus norvegicus [1]): 0.22 µmol/kg; Max (Mus musculus [2]): 84%; Max (Mus musculus [3]): 83%; ED50 (Mus musculus [4]): 0.03 µmol/kg; Max (Rattus norvegicus [5]): 98%; ED50 (Mus musculus [6]): 0.0008 µmol/kg
COc1ccc(N(C(=O)CN2C(=O)C(Cc3n[nH]c4ccccc34)(OC)C(=O)N(c3ccccc3)c3ccccc32)C(C)C)cc1 (stereo not drawn) | 3630 | 70 | 70 | 14.5 | Vd [7]: 7.63 L/kg; Max (Mus musculus [2]): 72%; Max (Mus musculus [3]): 89%; bioavailability [9]: 5%; Cmax [10]: 90 ng/mL; clearance [11]: 35 mL/min/kg; ED50 (Mus musculus [4]): 0.1 µmol/kg; Max (Mus musculus [13]): 52%; Cmax [14]: 4900 ng/mL; half-life [16]: 3.4 h; ED50 (Mus musculus [6]): 0.0003 µmol/kg
COc1ccc(N(C(=O)CN2C(=O)C(Cc3n[nH]c4ncccc34)C(=O)N(c3ccccc3)c3ccccc32)C(C)C)cc1 (stereo not drawn) | 11200 | 90 | 40 | 112 | –
COc1cccc(N(C(=O)CN2C(=O)C(Cc3n[nH]c4ccccc34)C(=O)N(c3ccccc3)c3ccccc32)C(C)C)c1 (stereo not drawn) | 191 | 90 | 70 | 479 | –
COc1ccc(N(C(=O)CN2C(=O)C(C)(Cc3nn(C)c4ccccc34)C(=O)N(c3ccccc3)c3ccccc32)C(C)C)cc1 (stereo not drawn) | – | 60 | 240 | 38.9 | Vd [18]: 11.1 L/kg; Max (Mus musculus [2]): 75%; Cmax [19]: 20 ng/mL; Cmax [20]: 3270 ng/mL; ED50 (Mus musculus [4]): 0.45 µmol/kg; clearance [21]: 31 mL/min/kg; half-life [22]: 7.5 h; bioavailability [23]: 4%; ED50 (Mus musculus [6]): 0.01 µmol/kg
COc1ccc(N(C(=O)CN2C(=O)C(Cc3n[nH]c4ccccc34)C(=O)N(c3ccccc3)c3ccccc32)C2CCCC2)cc1 (stereo not drawn) | 776 | 90 | 40 | 17 | –
CC(C)N(C(=O)CN1C(=O)C(Cc2n[nH]c3ccccc23)C(=O)N(c2ccccc2)c2ccccc21)c1ccc(C(F)(F)F)cc1 (stereo not drawn) | 1660 | 80 | 230 | 661 | –
COc1ccc(N(C(=O)CN2C(=O)C(Cc3n[nH]c4c(F)cccc34)C(=O)N(c3ccccc3)c3ccccc32)C(C)C)cc1 (stereo not drawn) | 1050 | 90 | 20 | – | –
CC(C)N(C(=O)CN1C(=O)C(Cc2n[nH]c3ccccc23)C(=O)N(c2ccccc2)c2ccccc21)c1ccc2c(c1)OCO2 (stereo not drawn) | 724 | 100 | 20 | 355 | –
COc1ccccc1N(C(=O)CN1C(=O)C(Cc2n[nH]c3ccccc23)C(=O)N(c2ccccc2)c2ccccc21)C(C)C (stereo not drawn) | 129 | 40 | 830 | – | –
COc1ccc(N(C(=O)CN2C(=O)C(Cc3nsc4ccccc34)C(=O)N(c3ccccc3)c3ccccc32)C(C)C)cc1 (stereo not drawn) | – | 30 | – | – | –
COc1ccc(N(C(=O)CN2C(=O)C(Cc3cc(C)[nH]n3)C(=O)N(c3ccccc3)c3ccccc32)C(C)C)cc1 (stereo not drawn) | – | 20 | – | – | –
COc1ccc(N(C(=O)CN2C(=O)C(Cc3noc4ccccc34)C(=O)N(c3ccccc3)c3ccccc32)C(C)C)cc1 (stereo not drawn) | 174000 | 80 | 130 | 89.1 | –
CC(C)N(C(=O)CN1C(=O)C(Cc2n[nH]c3ccccc23)C(=O)N(c2ccccc2)c2ccccc21)c1ccc(F)cc1 (stereo not drawn) | 479 | 100 | 60 | 138 | –
COc1ccc(N(C(=O)CN2C(=O)C(C)(Cc3c[nH]c4ccccc34)C(=O)N(c3ccccc3)c3ccccc32)C(C)C)cc1 (stereo not drawn) | – | – | – | – | Max (Mus musculus [3]): 91%; Max (Mus musculus [24]): 46%; ED50 (Mus musculus [4]): 0.38 µmol/kg; ED50 (Mus musculus [6]): 0.0008 µmol/kg

From ChEMBL document CHEMBL1130123, “Optimization of 3-(1H-indazol-3-ylmethyl)-1,5-benzodiazepines as potent, orally active CCK-A agonists” (J Med Chem, 1997)
